Measurements published in ChEMBL document CHEMBL1128429, “Synthesis and structure-activity relationships of 6-heterocyclic-substituted purines as inactivation modifiers of cardiac sodium channels” (J Med Chem, 1995).
Values belong to the compound of their own block, whether it stands above or below them.

Key:
[1] = system: Sodium channel protein type 5 subunit alpha (Cavia porcellus); assay: Inactivation process of guinea pig cardiac Na channels expressed in xenopus oocytes was determined by measuring increase in current integral in presence of compound versus control at 10 uM; settings: oocyte
[2] = Inactivation processes of human heart Na channel expressed in Xenopus oocytes as increase in current at 10 uM; type: functional, Oocyte
How it was run: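 Oocytes injected with cRNA transcribed from human cardiac Na channel (HH1) cDNA. Two-microelectrode voltage clamp at 21–23 °C, perfusion buffer with Na raised to 140 mM. Current integrated at −20 mV after the capacity transient settled. Single 10 μM exposure per oocyte; percent change in integral versus control, ± SEM.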

[3] = Effective concentration against Xenopus oocytes expressing human heart Na channel; type: functional, cell-based; settings: oocyte
How it was run: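 HH1 human cardiac Na channel cRNA in oocytes; perfusate Na 140 mM, 21–23 °C, integral taken at −20 mV. At least three concentrations, n ≥ 3 each, single concentration per oocyte. Pooled data gave the EC50 (nM producing 50% integral increase) by linear regression over the lower, non-blocking range.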

Oryctolagus cuniculus [4] = species: Oryctolagus cuniculus; assay: Antiarrhythmic activity was determined by measuring the concentration that produced a 20 ms increase in ERP; type: functional, Heart
How it was run: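 Langendorff-perfused rabbit heart, equilibrated 45 min before control. ERP measured after 15 min exposure to each of five cumulative concentrations: single premature stimulus scanning diastole at twice threshold. Concentration giving a 20 ms ERP increase taken from the concentration–response curve; repeated-measures ANOVA, mean change ± SEM.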

Oryctolagus cuniculus [5] = species: Oryctolagus cuniculus; assay: Concentration which increased contractility by 20% in rabbit; type: functional
How it was run: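 Langendorff-perfused rabbit heart, 45 min equilibration, then five cumulative concentrations with 15 min exposure each. Contractility read as dP/dt; the nanomolar concentration raising it by 20% was derived from the concentration–response curve. Repeated-measures ANOVA, mean change from control ± SEM.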

[6] = Effective concentration against Xenopus oocytes expressing guinea pig heart Na channel; type: functional, cell-based, Cavia porcellus; settings: oocyte
How it was run: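 Guinea pig heart RNA in Xenopus oocytes, voltage clamp at 21–23 °C, integral taken at −10 mV. Three or more concentrations, n ≥ 3 each, one per oocyte. Pooled percent-change data plotted semilogarithmically; EC50 (nM giving 50% integral increase) obtained by linear regression over the range lacking significant current block.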

Compound: OC(CN1CCN(C(c2ccc(F)cc2)c2ccc(F)cc2)CC1)Cn1cnc2c(-n3cccc3)ncnc21 (configuration not stated)
Change [1]: 521%

Compound: NC(CN1CCN(C(c2ccccc2)c2ccccc2)CC1)Cn1cnc2c(-n3cccc3)ncnc21 (configuration not stated)
Change [1]: 451%

Compound: OC(CN1CCN(C(c2ccccc2)c2ccccc2)CC1)Cn1cnc2c(N3CCCCC3)ncnc21 (configuration not stated)
Change [1]: 26%

Compound: Cc1ccn(-c2ncnc3c2ncn3CC(O)CN2CCN(C(c3ccccc3)c3ccccc3)CC2)n1 (configuration not stated)
Change [2]: 40%

EC50 [3]: 2700 nM
Compound: Cc1nccn1-c1ncnc2c1ncn2C[C@@H](O)CN1CCN(C(c2ccccc2)c2ccccc2)CC1
Change [2]: 1449%

Compound: OC(CN1CCN(C2c3ccccc3-c3ccccc32)CC1)Cn1cnc2c(-n3cccc3)ncnc21 (configuration not stated)
Change [1]: -19%

EC50 [6]: 158 nM
Compound: OC(CN1CCN(C(c2ccccc2)c2ccccc2)CC1)Cn1cnc2c(-n3cccn3)ncnc21 (configuration not stated)
EC20 (Oryctolagus cuniculus [4]): 81 nM | dP/dt (Oryctolagus cuniculus [5]): 40 nM | Change [1]: 372%

Compound: Cc1cc2c(n1-c1ncnc3c1ncn3CC(O)CN1CCN(C(c3ccccc3)c3ccccc3)CC1)CCCC2 (configuration not stated)
Change [1]: 8%

EC50 [6]: 1040 nM
Compound: Nc1ncnc2c1ncn2C[C@@H](O)CN1CCN(C(c2ccccc2)c2ccccc2)CC1
EC20 (Oryctolagus cuniculus [4]): 109 nM | dP/dt (Oryctolagus cuniculus [5]): 89 nM | Change [1]: 139%

EC50 [6]: 1260 nM
Compound: OC(CN1CCN(C(c2ccccc2)c2ccccc2)CC1)Cn1cnc2c(-c3ccccc3)ncnc21 (configuration not stated)
Change [1]: 151%

Compound: O[C@@H](CN1CCN(C(c2ccccc2)c2ccccc2)CC1)Cn1cnc2c(-n3cccc3)nc(C(F)(F)F)nc21
Change [1]: -13%

EC50 [3]: 3990 nM
Compound: Cc1ncnc2c1ncn2C[C@@H](O)CN1CCN(C(c2ccccc2)c2ccccc2)CC1
Change [2]: 105%

Compound: c1ccc2c(c1)CCc1ccccc1C2N1CCN(CCCn2cnc3c(-n4cccc4)ncnc32)CC1
Change [1]: 120%

Compound: OC(CN1CCC(C(O)(c2ccccc2)c2ccccc2)CC1)Cn1cnc2c(-n3cccc3)ncnc21 (configuration not stated)
Change [1]: -10%

Compound: OC(CN1CCN(CC(c2ccccc2)c2ccccc2)CC1)Cn1cnc2c(-n3cccc3)ncnc21 (configuration not stated)
Change [1]: -47%

Compound: OC(CN1CCN(C(c2ccccc2)c2ccccc2)CC1)Cn1cnc2cccnc21 (configuration not stated)
Change [1]: 154%

EC50 [3]: 1250 nM
Compound: O[C@@H](CN1CCN(C(c2ccccc2)c2ccccc2)CC1)Cn1cnc2c(-n3ccnc3)ncnc21
EC20 (Oryctolagus cuniculus [4]): 30 nM | Change [2]: 459%

EC50 [6]: 796 nM
Compound: OC(CN1CCN(C(c2ccccc2)c2ccccc2)CC1)Cn1cnc2cncnc21 (configuration not stated)
EC20 (Oryctolagus cuniculus [4]): 95 nM | dP/dt (Oryctolagus cuniculus [5]): 110 nM | Change [1]: 288%

Compound: OC(CN1CCN(Cc2ccccc2)CC1)Cn1cnc2c(-n3cccc3)ncnc21 (configuration not stated)
Change [1]: 182%

Compound: OC(CN1CCN(C(c2ccccc2)c2ccccc2)CC1)Cn1cnc2c(NCc3ccccc3)ncnc21 (configuration not stated)
Change [1]: -77%

Compound: OC(COc1cccc2[nH]ccc12)CN1CCN(C(c2ccccc2)c2ccccc2)CC1 (configuration not stated)
Change [1]: -29%

EC50 [6]: 85 nM | EC50 [3]: 290 nM
Compound: O[C@@H](CN1CCN(C(c2ccccc2)c2ccccc2)CC1)Cn1cnc(-n2cccc2)c2ncnc1-2
EC20 (Oryctolagus cuniculus [4]): 43 nM | dP/dt (Oryctolagus cuniculus [5]): 377 nM | Change [2]: 540% | Change [1]: 711%

EC50 [3]: 920 nM
Compound: O[C@@H](CN1CCN(C(c2ccccc2)c2ccccc2)CC1)Cn1cnc2c(-n3cncn3)ncnc21
EC20 (Oryctolagus cuniculus [4]): 35 nM | dP/dt (Oryctolagus cuniculus [5]): 43 nM | Change [2]: 393%

EC50 [3]: 2100 nM
Compound: O[C@@H](CN1CCN(C(c2ccccc2)c2ccccc2)CC1)Cn1cnc(-c2ccncc2)c2ncnc1-2
Change [2]: 265%

Compound: O[C@@H](CN1CCN(C(c2ccccc2)c2ccccc2)CC1)Cn1cnc2c(-c3ncon3)ncnc21
Change [2]: 138%

Compound: CC1CN(CC(O)Cn2cnc3c(-n4cccc4)ncnc32)CCN1C(c1ccccc1)c1ccccc1 (configuration not stated)
Change [1]: 839%

EC50 [3]: 78 nM
Compound: O=Cc1cccn1-c1ncnc2c1ncn2C[C@@H](O)CN1CCN(C(c2ccccc2)c2ccccc2)CC1
EC20 (Oryctolagus cuniculus [4]): 17 nM | dP/dt (Oryctolagus cuniculus [5]): 17 nM | Change [2]: 904%

Compound: OC(CN1CCN(C(c2ccccc2)c2ccccc2)CC1)Cn1ccc2cccnc21 (configuration not stated)
Change [1]: -71%

Compound: OC(CN1CCC(C(c2ccccc2)c2ccccc2)CC1)Cn1cnc2c(-n3cccc3)ncnc21 (configuration not stated)
Change [1]: 108%

EC50 [3]: 433 nM
Compound: O[C@@H](CN1CCN(C(c2ccccc2)c2ccccc2)CC1)Cn1cnc(-c2cccs2)c2ncnc1-2
Change [2]: 437%

EC50 [3]: 1030 nM
Compound: O[C@@H](CN1CCN(C(c2ccccc2)c2ccccc2)CC1)Cn1cnc2c(-c3cccs3)ncnc21
Change [2]: 116%

EC50 [6]: 630 nM
Compound: OC(CN1CCN(C(c2ccccc2)c2ccccc2)CC1)Cn1cnc2c(-n3ccnc3)ncnc21 (configuration not stated)
EC20 (Oryctolagus cuniculus [4]): 27 nM | dP/dt (Oryctolagus cuniculus [5]): 46 nM | Change [1]: 680%

Compound: CC(c1ccccc1)N1CCN(CC(O)Cn2cnc3c(-n4cccc4)ncnc32)CC1 (configuration not stated)
Change [1]: -32%

Compound: OC(CN1CCN(C(c2ccccc2)c2ccccc2)CC1)Cn1cnc2c(C#Cc3ccccc3)ncnc21 (configuration not stated)
Change [1]: 9%

Compound: Cc1ccc(C)n1-c1ncnc2c1ncn2CC(O)CN1CCN(C(c2ccccc2)c2ccccc2)CC1 (configuration not stated)
Change [1]: -47%

EC50 [3]: 7260 nM
Compound: O=Cc1ccn(-c2ncnc3c2ncn3C[C@@H](O)CN2CCN(C(c3ccccc3)c3ccccc3)CC2)c1
Change [2]: 63%

EC50 [3]: 447 nM
Compound: N#Cc1cccn1-c1ncnc2c1ncn2C[C@@H](O)CN1CCN(C(c2ccccc2)c2ccccc2)CC1
EC20 (Oryctolagus cuniculus [4]): 57 nM | dP/dt (Oryctolagus cuniculus [5]): 22 nM | Change [2]: 456%

EC50 [6]: 204 nM
Compound: OC(CN1CCN(C(c2ccccc2)c2ccccc2)CC1)Cn1cnc2c(-n3cncn3)ncnc21 (configuration not stated)
EC20 (Oryctolagus cuniculus [4]): 57 nM | dP/dt (Oryctolagus cuniculus [5]): 60 nM | Change [1]: 1664%

EC50 [3]: 900 nM
Compound: O[C@@H](CN1CCN(C(c2ccccc2)c2ccccc2)CC1)Cn1cnc(-n2cccn2)c2ncnc1-2
EC20 (Oryctolagus cuniculus [4]): 74 nM | dP/dt (Oryctolagus cuniculus [5]): 148 nM | Change [2]: 369%

Compound: C[C@](O)(CN1CCN(C(c2ccccc2)c2ccccc2)CC1)Cn1cnc2c(-n3cccc3)ncnc21
Change [1]: 34%

EC50 [3]: 1260 nM
Compound: Cc1nccn1-c1ncnc2c1ncn2CC(O)CN1CCN(C(c2ccccc2)c2ccccc2)CC1 (configuration not stated)
EC20 (Oryctolagus cuniculus [4]): 90 nM | dP/dt (Oryctolagus cuniculus [5]): 60 nM | Change [2]: 158%

EC50 [3]: 1950 nM
Compound: OC(CN1CCN(C(c2ccccc2)c2ccccc2)CC1)Cn1cnc2c(Cl)ncnc21 (configuration not stated)
Change [2]: 176%

Compound: CN1CCN(CC(O)Cn2cnc3c(-n4cccc4)ncnc32)CC1 (configuration not stated)
Change [1]: -35%

Compound: Cc1ccccc1C(c1ccccc1)N1CCN(CC(O)Cn2cnc3c(-n4cccc4)ncnc32)CC1 (configuration not stated)
Change [1]: 209%

Compound: O=C(CN1CCN(C(c2ccccc2)c2ccccc2)CC1)Cn1cnc2c(-n3cccc3)ncnc21
Change [1]: 9%

Compound: OC(CN1CCN(C(c2ccccc2)c2ccncc2)CC1)Cn1cnc2c(-n3cccc3)ncnc21 (configuration not stated)
Change [1]: 326%

EC50 [6]: 1410 nM
Compound: Nc1ncnc2c1ncn2CC(O)CN1CCN(C(c2ccccc2)c2ccccc2)CC1 (configuration not stated)
EC20 (Oryctolagus cuniculus [4]): 307 nM | dP/dt (Oryctolagus cuniculus [5]): 128 nM | Change [1]: 212%

Compound: OC(CN1CCN(C(c2ccccc2)c2ccccc2)CC1)Cn1ccc2ccccc21 (configuration not stated)
Change [1]: 36%

Compound: OC(CN1CCCN(C(c2ccccc2)c2ccccc2)CC1)Cn1cnc2c(-n3cccc3)ncnc21 (configuration not stated)
Change [1]: 38%

Compound: Nc1ncnc2c1ncn2C[C@H](O)CN1CCN(C(c2ccccc2)c2ccccc2)CC1
EC20 (Oryctolagus cuniculus [4]): 5240 nM | dP/dt (Oryctolagus cuniculus [5]): 1140 nM | Change [1]: -43%

Compound: Nc1nc(-c2ccncc2)nc2c1ncn2CC(O)CN1CCN(C(c2ccccc2)c2ccccc2)CC1 (configuration not stated)
Change [1]: -2%

Compound: OC(CN1CCN(C(c2ccccc2)c2ccccc2)CC1)Cn1cnc2c(Cc3ccccc3)ncnc21 (configuration not stated)
Change [1]: -100%

EC50 [6]: 399 nM
Compound: N#Cc1ncnc2c1ncn2CC(O)CN1CCN(C(c2ccccc2)c2ccccc2)CC1 (configuration not stated)
EC20 (Oryctolagus cuniculus [4]): 260 nM | dP/dt (Oryctolagus cuniculus [5]): 250 nM | Change [1]: 1328%

Compound: O/N=C(/CN1CCN(C(c2ccccc2)c2ccccc2)CC1)Cn1cnc2c(-n3cccc3)ncnc21
Change [1]: -6%

Compound: O=C(C(c1ccccc1)c1ccccc1)N1CCN(CC(O)Cn2cnc3c(-n4cccc4)ncnc32)CC1 (configuration not stated)
Change [1]: 6%

Compound: O[C@@H](CN1CCN(C(c2ccccc2)c2ccccc2)CC1)Cn1cnc(-c2ncon2)c2ncnc1-2
Change [2]: -6%

Compound: Nc1ncnc2c1ncn2CCCN1CCN(C(c2ccccc2)c2ccccc2)CC1
Change [1]: -66%

Compound: OC(CN1CCC(=C(c2ccccc2)c2ccccc2)CC1)Cn1cnc2c(-n3cccc3)ncnc21 (configuration not stated)
Change [1]: 94%

EC50 [6]: 580 nM
Compound: OC(CN1CCN(C(c2ccccc2)c2ccccc2)CC1)Cn1cnc2c(-n3cccc3)ncnc21 (configuration not stated)
Change [1]: 542%

EC50 [6]: 245 nM
Compound: O[C@@H](CN1CCN(C(c2ccccc2)c2ccccc2)CC1)Cn1cnc2c(-n3cccc3)ncnc21
Change [1]: 390%

Compound: OC(CN1CCN(C(c2ccccc2)c2ccccc2)CC1)Cn1cnc2ccccc21 (configuration not stated)
Change [1]: 42%

EC50 [3]: 2800 nM
Compound: O[C@@H](CN1CCN(C(c2ccccc2)c2ccccc2)CC1)Cn1cnc2c(-c3ccncc3)ncnc21
Change [2]: 99%

EC50 [6]: 585 nM
Compound: Cc1cnn(-c2ncnc3c2ncn3CC(O)CN2CCN(C(c3ccccc3)c3ccccc3)CC2)c1 (configuration not stated)
EC20 (Oryctolagus cuniculus [4]): 216 nM | dP/dt (Oryctolagus cuniculus [5]): 300 nM | Change [1]: 868%
